Rows were chosen to be rich in hits. Some 5.2% of all compounds tested hit in one or more screens of this group.
EBNA-1 inhibitor: blocks EBNA-1 binding to DNA | AID 1950 | actives 0.34% (n = 300,000) | inhibition, % at 14.8 µM | EBNA-1 DNA binding, fluorescence polarization; in the data active means inhibition above about 28%
NS3 helicase inh: HCV NS3 helicase inhibition | NS3 helicase DNA unwinding, Cy5 molecular beacon fluorescence | inhibition, % at 10.9 µM | actives 0.56% (n = 290,000) | AID 1800;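 active means inhibition above the mean of all tested compounds plus 3 SD, set per campaign, cut at about 35% in these data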
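Measured by: Cy5 fluorescence, 0 and 60 min reads / Assay system: NS3 helicase fragment of HCV / Control set: low DMSO, high thioflavine S at 110 µM / Times: 1 h reaction at 25 °C, ATP-initiated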
core dimer inh: HCV core protein dimerization inhibition | TR-FRET GST/Flag-core106 dimerization, 1536-well | inhibition, % at 5 µM | actives 0.33% (n = 300,000);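 active means inhibition above the mean of all tested compounds plus 3 SD, set per screening campaign, cut at about 45% in these data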
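System: GST/Flag-tagged HCV core106 proteins. Incubation: compound-protein-antibody incubation 4 h at 22.5 °C. Technique: HTRF with 340 nm excitation, 617/671 nm emission. Medium: KF-containing HEPES buffer, pH 7.45, DTT, CHAPS, BSA. Read-out: inhibition (%) from 671 over 617 nm ratio. Also added: Eu(K)-anti-GST 90 ng/mL plus XL665-anti-Flag 1 µg/mL.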
ALR H2O2 inh: human ALR oxidase inhibition via reduced H2O2. actives 3.8% (n = 290,000). AID 485317. purified ALR, DTT oxidation, H2O2 HRP-luminol luminescence. P55789. inhibition, % (test concentration not listed);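 active means mean replicate inhibition above about 79%, with every replicate also reaching it, limit read from the data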
Target sequence (P55789 whole entry, looked up): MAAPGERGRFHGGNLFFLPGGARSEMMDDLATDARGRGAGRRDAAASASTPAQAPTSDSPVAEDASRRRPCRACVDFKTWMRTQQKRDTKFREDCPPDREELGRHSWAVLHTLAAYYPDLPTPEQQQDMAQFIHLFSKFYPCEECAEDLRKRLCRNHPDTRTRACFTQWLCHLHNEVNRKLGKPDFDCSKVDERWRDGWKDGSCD
M18AAP inhibitor: PfM18AAP enzyme inhibition | AID 1822 | actives 1.2% (n = 290,000) | inhibition, % at 7.35 µM | recombinant PfM18AAP, H-Glu-NHMec fluorogenic cleavage;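 active means inhibition above the campaign mean inhibition over all tested compounds plus 3 SD, cut at about 28% in these data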
ZTA counter: ZTA (EBV) inhibition in EBNA-1 counter-screen; inhibition, % at 11 µM; ZTA-DNA binding, fluorescence polarization; AID 2234; actives 0.15% (n = 320,000); in the data active means inhibition above about 33%
Target sequence (P03206 whole entry, looked up): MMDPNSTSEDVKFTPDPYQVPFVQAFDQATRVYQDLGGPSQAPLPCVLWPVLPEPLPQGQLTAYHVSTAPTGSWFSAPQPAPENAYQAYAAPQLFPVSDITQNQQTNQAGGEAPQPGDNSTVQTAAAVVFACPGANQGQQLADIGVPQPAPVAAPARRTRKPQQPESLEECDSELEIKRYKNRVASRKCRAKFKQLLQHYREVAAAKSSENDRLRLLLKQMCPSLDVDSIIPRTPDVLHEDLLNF
Of the large screens only hits and unclear results are named; the others gave an inactive call.

O=C(CCN1C(=O)/C(=C/c2cccs2)SC1=S)Nc1ccc(O)cc1	none
NCCCCCc1nnc(SCC(=O)Nc2cccc(Cl)c2)o1	ALR H2O2 inh 92
Cc1ccc(NC(=O)CS(=O)Cc2nc(-c3ccc(C)cc3)oc2C)cc1 (stereo not given)	ALR H2O2 inh 98.8
Cc1ccccc1-n1c(=O)c2ccccc2n2c(=O)[nH]nc12	none
CCc1ccc(NC(=S)NC2CCN(Cc3ccccc3)CC2)cc1	ALR H2O2 inh 96
O=C1c2c(O)cc(O)cc2O[C@H](c2ccc(O)c(O)c2)[C@@H]1O	ALR H2O2 inh 99, M18AAP inhibitor 82
O=C(O)c1cccc(-n2c(/C=C/c3cccc([N+](=O)[O-])c3)nc3ccccc3c2=O)c1	none
Cc1cc(Nc2ccccc2)n(CCO)n1	ALR H2O2 inh 99
COc1cccc(NC(=O)COC(=O)CCC(=O)c2cccs2)c1	none (no result: EBNA-1 inhibitor, NS3 helicase inh, core dimer inh, M18AAP inhibitor)
COC(=O)C1=C(C)N(C)C(=O)/C1=C\c1ccco1	none
Cc1ccn2c(Nc3ccccc3C)c(-c3ccccn3)nc2c1	none (no result: ALR H2O2 inh)
COC(=O)NCC(c1ccco1)N1CCN(c2ccccc2)CC1 (stereo not given)	ALR H2O2 inh 96
S=c1nc(-c2cc(Cl)cc(Cl)c2)[nH][nH]1	ALR H2O2 inh 98
O=C(N/N=C/c1ccc(F)c(F)c1)c1cccc(S(=O)(=O)N2CCCCC2)c1	none (no result: EBNA-1 inhibitor, NS3 helicase inh, core dimer inh, ALR H2O2 inh, M18AAP inhibitor)
Cc1ccccc1Nc1c(-c2ccccn2)nc2ccccn12	ALR H2O2 inh 99
C=CCN1C(=O)/C(=C\C=C2\N(C)c3ccccc3C2(C)C)SC1=S	none
O=C(COc1cccc2ccccc12)NNC(=O)CSCCO	M18AAP inhibitor 30.8
Cc1ccc(S(=O)(=O)/N=C(\CN2CCOCC2)N2CCCC2)cc1	none
Cc1cc(C)n(C(C)CC(=O)Nc2ccc(-c3ccno3)cc2)n1 (stereo not given)	none
COc1ccc(/C=C(\CC(=O)O)c2nc3ccccc3s2)cc1O	ALR H2O2 inh 92
CCCCC(=O)OCc1c(-c2ccccc2)ncc2ccccc12	none (no result: EBNA-1 inhibitor, NS3 helicase inh, core dimer inh, M18AAP inhibitor)
O=C(OCc1c(F)cccc1Cl)c1cnc(Cl)c(Cl)c1	none
CCOc1ccc(C(=O)CSCC(=O)O)cc1	ALR H2O2 inh 98
Cc1ccc(C2=NN=C(NC(=O)CSc3nncn3C)SC2)cc1	ALR H2O2 inh 99.5, M18AAP inhibitor 54.4
COc1ccc(C(=O)CC(=O)C(=O)Nc2ccccc2)cc1	none
CC(C)C[C@H]1CN=C(Nc2ccccc2)N1CC1CCC(C(C)(C)C)CC1 (stereo not given in full)	none (no result: NS3 helicase inh, M18AAP inhibitor)
O=C(NCc1ccco1)c1ccc(COc2cccc3ccccc23)cc1	none (no result: ALR H2O2 inh)
O=C(CSc1nnc(CNC(=O)c2cccs2)o1)Nc1ccccc1	none
CC(=O)Nc1ccc(NC(=O)CSc2nc(N)c(NC(=O)c3ccco3)c(=O)[nH]2)cc1	ALR H2O2 inh 99
N#C/C(=C\c1cc2ccccc2nc1N1CCOCC1)C(=O)Nc1ccc(N2CCOCC2)cc1	none
Brc1ccc(-n2cnc(-c3ccccc3)c2)cc1	none
Cn1c(NC(=O)c2ccc(S(=O)(=O)N3CCOCC3)cc2)cc(=O)n(C)c1=O	none
CC(OC(=O)c1cccc(S(=O)(=O)N2CCCCCC2)c1)C(=O)Nc1ccc(S(N)(=O)=O)cc1 (stereo not given)	none (no result: NS3 helicase inh, ALR H2O2 inh, M18AAP inhibitor)
c1ccc(-c2nc3cnccn3c2Nc2ccc3c(c2)OCCO3)cc1	none (no result: ALR H2O2 inh)
CCCCN(C)S(=O)(=O)c1ccc(C(=O)Nc2nnc(-c3ccco3)o2)cc1	ALR H2O2 inh 84
COc1cc(/C=N/n2c(C3CCCCC3)n[nH]c2=S)cc(OC)c1O	ALR H2O2 inh 99
CN(C)C1=NCCN1CCCCc1ccccc1	none (no result: NS3 helicase inh, ALR H2O2 inh, M18AAP inhibitor)
O=c1cnnc(N/N=C/c2c[nH]c3ccccc23)[nH]1	M18AAP inhibitor 29
O=C(NN1C(=O)/C(=C/c2cccs2)SC1=S)c1cccnc1	none (no result: ALR H2O2 inh)
Cc1c(NS(=O)(=O)c2ccc3c(c2)n(C)c(=O)n3C)c(=O)n(-c2ccccc2)n1C	none
COc1ccc(CC(=O)NNC(=O)c2cnccn2)cc1	M18AAP inhibitor 29
NC(=O)c1c(NC(=O)CSc2nnc(-c3ccco3)n2-c2ccccc2)sc2c1CCC2	core dimer inh 72, ALR H2O2 inh 97
Cc1ccc(CN(C(=O)c2cccs2)C2CCS(=O)(=O)C2)cc1 (stereo not given)	none
Cc1ccc(C)c(/C=N/n2cc(-c3ccccc3)[nH]c2=S)c1	M18AAP inhibitor 29.0 (no result: ALR H2O2 inh)
CC1(C)CC(=O)C=C(NC2CCCC(O)C2)C1 (stereo not given)	none (no result: NS3 helicase inh, M18AAP inhibitor)
COC(=O)c1cccc(/C=N/NC(N)=S)c1O	M18AAP inhibitor 31
COc1cccc(C(=O)Nc2ccc3c(cc2=O)[C@@H](NC(C)=O)CCc2cc(OC)c(OC)c(OC)c2-3)c1	none
O=C(N/N=C/c1sc2ccccc2c1O)c1ccccc1	ALR H2O2 inh 88.1
CC(=O)Nc1ccc(SCC(=O)Nc2oc(C)c3c(C)n[nH]c(=O)c23)cc1	ALR H2O2 inh 98.7 (no result: NS3 helicase inh, M18AAP inhibitor)
COc1ccccc1N1CCN(C2CC(=O)N(c3ccc(Cl)cc3)C2=O)CC1 (stereo not given)	none (no result: ALR H2O2 inh)
NCCCCCc1nnc(SCc2cccc(Cl)c2)o1	none
O=C(NNC(=O)c1cc([N+](=O)[O-])ccc1Cl)c1cccs1	none
Cc1ccccc1N1CC(C(=O)Nc2nnc(SCC(=O)Nc3nccs3)s2)CC1=O (stereo not given)	none
N#Cc1ccc(-c2ccc(OCC(=O)NCCCN3CCCC3=O)cc2)cc1	ALR H2O2 inh 98.7
COc1cnc(-c2ccccn2)nc1Oc1cccc(Cl)c1	ALR H2O2 inh 95
O=C(Nc1ccc(S(=O)(=O)Nc2nccs2)cc1)c1nn(-c2ccccc2)ccc1=O	core dimer inh 63.4
Nc1cc2c(cc1C(=O)c1ccccc1)OCCO2	ALR H2O2 inh 98
Cc1cccc(N2CC(C(=O)Nc3nnc(SCC(=O)Nc4nccs4)s3)CC2=O)c1 (stereo not given)	core dimer inh 50
O=C(NCC1CCCO1)C(=O)NCC(c1ccco1)N1CCN(c2ccccc2)CC1 (stereo not given)	ALR H2O2 inh 98
CN(c1ccccc1)S(=O)(=O)c1ccc(C(=O)NCc2ccccc2F)cc1	none (no result: EBNA-1 inhibitor, NS3 helicase inh, core dimer inh, M18AAP inhibitor)
Cc1ccc(S(=O)(=O)/N=C(\CCl)N2CCOCC2)cc1	ALR H2O2 inh 97
O=c1c(C=NCc2cccnc2)c(C(F)(F)F)[nH]n1-c1nc2ccccc2s1	ALR H2O2 inh 99
COc1ccc(N2CCN(C(CNC(=O)C3CCCCC3)c3cccnc3)CC2)cc1 (stereo not given)	ALR H2O2 inh inconclusive
CC1=[N+](C)N(c2ccccc2)C(=O)C1N=Cc1ccccc1Cl (stereo not given)	ALR H2O2 inh 77.2

Screening results deposited in PubChem by several laboratories.
